IMP-1 inh = blocks Pseudomonas aeruginosa IMP-1 metallo-beta-lactamase | purified IMP-1, nitrocefin hydrolysis, epi-absorbance fluorescence | inhibition, % at 5.6 µM | 290,000 compounds, 0.45% hits;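 active = inhibition above the mean plus 3 SD of all compounds in the same screening run, cut at about 4.5% in these data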;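 also: 0% = IMP-1 with DMSO and 100% = DMSO wells lacking enzyme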
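Assay system: purified IMP-1; Quantity: IMP-1 0.2 nM before substrate addition; Medium: HEPES buffer pH 7.1 with ZnSO4 and Brij 35; Incubation: 15 min enzyme–compound preincubation, then 25 min nitrocefin reaction, 25 °C; Signal: fluorescence quenching readout, ex 480/em 530 nm; Controls: DMSO with and without IMP-1; Repeats: singlicate testing.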
HKDC1 inhibitor = HKDC1 (human) hexokinase inhibition. 340,000 compounds, 0.16% hits. recombinant HKDC1, G6PDH/diaphorase resazurin coupled fluorescence. inhibition, % at 20 µM;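 active = inhibition above about 35% when tested at 20 µM, limit read from the data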;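 also: plate controls were DMSO wells with enzyme for no effect and DMSO wells lacking enzyme for full effect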
Target sequence (Q2TB90 whole entry, looked up): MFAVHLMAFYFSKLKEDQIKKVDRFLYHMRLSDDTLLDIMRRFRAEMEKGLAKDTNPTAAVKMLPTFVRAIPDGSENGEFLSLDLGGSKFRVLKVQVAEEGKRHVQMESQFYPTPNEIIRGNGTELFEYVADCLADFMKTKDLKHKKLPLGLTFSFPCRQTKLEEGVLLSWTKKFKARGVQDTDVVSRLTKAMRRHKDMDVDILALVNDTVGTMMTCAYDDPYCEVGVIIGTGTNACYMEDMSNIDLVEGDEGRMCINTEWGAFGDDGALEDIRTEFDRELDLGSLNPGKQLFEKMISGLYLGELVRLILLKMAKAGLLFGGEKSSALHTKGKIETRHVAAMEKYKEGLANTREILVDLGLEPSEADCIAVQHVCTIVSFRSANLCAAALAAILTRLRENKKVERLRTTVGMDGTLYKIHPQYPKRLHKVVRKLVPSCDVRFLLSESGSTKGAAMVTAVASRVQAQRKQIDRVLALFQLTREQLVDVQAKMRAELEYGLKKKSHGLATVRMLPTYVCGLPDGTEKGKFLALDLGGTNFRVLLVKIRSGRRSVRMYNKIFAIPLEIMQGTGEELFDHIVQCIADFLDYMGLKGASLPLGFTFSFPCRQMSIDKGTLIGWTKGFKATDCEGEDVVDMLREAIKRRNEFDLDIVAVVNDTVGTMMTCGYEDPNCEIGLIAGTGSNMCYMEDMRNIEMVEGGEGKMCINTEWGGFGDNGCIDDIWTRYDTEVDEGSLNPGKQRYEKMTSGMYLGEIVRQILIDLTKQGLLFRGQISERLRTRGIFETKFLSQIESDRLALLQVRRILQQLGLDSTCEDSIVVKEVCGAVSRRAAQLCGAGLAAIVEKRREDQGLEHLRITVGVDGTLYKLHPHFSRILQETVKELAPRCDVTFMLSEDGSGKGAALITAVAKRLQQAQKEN
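Material: recombinant HKDC1 hexokinase; Amount: HKDC1 at 5 µg/mL; Medium: Tris pH 8.0 buffer with MgCl2, Tween-20, BSA, BME; Schedule: 90 min reaction incubation at room temperature, dark; Technique: coupled resazurin fluorescence, excitation 525 nm, emission 613 nm.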
MIN6 prolif = inducers of beta-cell replication in MIN6 cells. MIN6 cells proliferation, ATPlite luminescence, 48 h; cells starved in 0.2% serum; 100% = growth in 10% serum. proliferation, % at 10 µM. 330,000 compounds, 0.29% hits;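 active = compounds whose signal lies at least 3.5 SD above the mean of all wells on their plate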;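 also: 0% = DMSO-treated cells in low-serum medium and 100% = 10% serum control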
VIM-2 inhibitor = blocks Pseudomonas aeruginosa VIM-2 metallo-beta-lactamase; AID 1527; purified VIM-2, nitrocefin hydrolysis, epi-absorbance fluorescence; inhibition, % at 5.6 µM; 290,000 compounds, 0.89% hits;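 active = inhibition above the mean of all tested compounds plus 3 SD, cutoff set per screening run, cut at about 7.5% in these data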;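 also: red hydrolysis product quenches plate fluorescence so inhibitors raise well fluorescence; 0% = enzyme with DMSO and 100% = DMSO without enzyme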
ATG4B inh = ATG4B (human) cysteine protease inhibition | ATG4B cleavage of LC3-PLA2, NBD-HPC fluorescence, 1 h | inhibition, % at 8.33 µM | 340,000 compounds, 0.51% hits | AID 504462; in the data active = inhibition above about 40%
PvdQ inh = blocks Pseudomonas aeruginosa PvdQ acylase activity | 340,000 compounds, 0.063% hits | inhibition, % at 10 µM | AID 488965 | purified PvdQ acylase, fluorescence plate reader; in the data active = inhibition above about 30%, passing the limit was not always enough;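 also: 0% = vehicle neutral wells and 100% = reference inhibitor wells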
* = called active by the depositor; . = no result given. This is a sample that favours compounds with a hit; in the whole collection about 2% have one here.

SMILES	IMP-1 inh	HKDC1 inhibitor	MIN6 prolif	VIM-2 inhibitor	ATG4B inh	PvdQ inh
COc1ccccc1C(CNc1ncnc2sc(C)c(C)c12)N(C)C (stereo not drawn)	-3	4	0	7	2	-18
Nc1ncnc2c(C3OC(CO)C(O)C3O)c[nH]c12 (stereo not drawn)	.	-4	.	.	-8	-18
CCN(C1CCS(=O)(=O)C1)S(=O)(=O)c1cc(C)ccc1C (stereo not drawn)	.	3	8	.	3	15
COc1ccccc1CCC(=O)OCC(=O)Nc1cc(C)nn1-c1ccccc1	.	-2	1	.	-2	-22
O=C(C[n+]1ccccc1)N/N=C/c1ccccc1Cl	.	-4	8	.	0	-9
Clc1cccc(Cl)c1CSc1nnc([C@@H]2CCCN2)o1	5.0*	-1	-3	1	0	-17
Cn1c2ccccc2c2nnc(SCC(=O)NC3CCCC3)nc21	-2	-4	-1	9.2*	-3	-13
CCOC(=O)C(CC)Sc1nnc2c3cc(C)ccc3n(C)c2n1 (stereo not drawn)	0	7	-1	9.4*	-5	-10
CCCc1c(CC)c(=N)c2ccccc2n1C	8.8*	-1	-6	-4	-2	7
CS(=O)(=O)N1CCC(C(=O)NCc2ccc(Cl)cc2)CC1	-3	-5	0	-3	-1	-14
O=C(CN1CCCc2ccccc21)N/N=C/c1ccccc1	-4	-4	1	-3	0	-6
Cc1c(O)c(CN2CCCC2)cc2c3c(c(=O)oc12)CCC3	-3	-5	-3	9.6*	8	-6
CCn1c2nc(SCCN3CCOCC3)nnc2c2cc(C)cc(C)c21	-4	6	1	12*	-17	-2
Cc1ccc(N=Cc2cccc(O)c2O)c(C)c1	-1	.	-3	0	.	-7
O=c1[nH]c2cccnc2n1Cc1ccccc1	-2	3	1	-1	0	-18
COc1ccc(N2CC(C(=O)Nc3c4c(nn3-c3ccc(OC)cc3)CS(=O)(=O)C4)CC2=O)cc1 (stereo not drawn)	-4	8	3	-3	2	5
Cc1sc2c(c1C)C(O)=C(C(=O)Nc1ccccc1)S(=O)(=O)N2C	4.6*	16	-2	0	-5	-6
CCC(C)NC(=O)c1cc2c(=O)n(CC)c3ccccc3c2s1 (stereo not drawn)	-1	5	4	8.0*	-18	-16
NC(=O)C1CCN(C(=O)COc2ccc3c(c2)oc(=O)c2ccccc23)CC1	-1	-2	0	12*	-23	5
CN(C(=O)CN1C(=O)S/C(=C\c2ccc(Cl)cc2)C1=O)C1CCS(=O)(=O)C1 (stereo not drawn)	1	-1	-1	1	7	-10
COc1ccccc1-n1c(CNC(=O)c2cccc([N+](=O)[O-])c2C)n[nH]c1=S	-2	-1	-1	-1	3	-4
CC(=O)N1CCN(Cc2nc3cc(NC(=O)NC4CCCCC4)ccc3n2C)CC1	-3	-1	-4	-5	-2	-10
COC(=O)CSc1nc(C)c2c(n1)CCCC2	-2	-10	4	-3	-3	3
COc1ccc2nc3cccc(OC)c3nc2c1	0	8	-5	7.7*	-9	-13
O=C(NC1CCSC1)c1cccc(Cl)c1 (stereo not drawn)	1	-2	-1	1	1	81*
SMILES	IMP-1 inh	HKDC1 inhibitor	MIN6 prolif	VIM-2 inhibitor	ATG4B inh	PvdQ inh
O=C(CN1C(=O)NC(c2ccccc2)(c2ccccc2)C1=O)c1c[nH]c2ccccc12	-3	.	-5	-2	.	.
CC(=O)Oc1cc2oc(=O)c3c(c2cc1Cl)CCC3	-5	-1	-1	9.7*	0	-9
Cc1ccc(/C=C2\SC(N3CCN(C(c4ccccc4)c4ccccc4)CC3)=NC2=O)o1	0	1	0	-3	12	-2
O=[N+]([O-])c1ccc2c(c1)ncn2CCc1ccccc1	-2	2	0	-2	-8	5
CCCCN(C)CCNC(=O)c1nn(-c2ccc(OC)cc2)c(=O)c2c1c1ccccc1n2C	-2	-5	-6	8.3*	-23	1
Cc1cccn2c(=O)c3cc(C(=O)NCC4CCCO4)c(=N)n(C4CCCC4)c3nc12 (stereo not drawn)	-3	-25	1	11*	2	-47
COc1ccc(NC(=O)NC2CCCc3ccccc32)c(OC)c1 (stereo not drawn)	-3	-9	-4	-2	15	-2
CCCCCN(C(=O)CCC(=O)OCc1cccc(Br)c1)c1c(N)n(CCCC)c(=O)[nH]c1=O	.	-2	-4	.	7	-10
O=C(Nc1ccc(Cl)cc1)N1CC=CCC1	8.1*	0	2	-2	-6	-17
CC(Oc1ccc2c3c(c(=O)oc2c1)CCC3)C(=O)NCCN1CCOCC1 (stereo not drawn)	-2	4	2	12*	-9	6
COc1ccc(CCC(=O)Nc2nnc(C(F)(F)F)s2)cc1	8.7*	0	8	-3	-5	-10
Cc1cccc(-n2c(CNC(=O)c3cccc([N+](=O)[O-])c3C)n[nH]c2=S)c1	-3	-4	1	8.8*	2	-17
CCC1=Nc2cc(C(=O)NCc3ccco3)ccc2Sc2ccc(C)cc21	-2	17	.	-2	51*	-1
Cc1ccc(S(=O)(=O)NC(C)(C)C)cc1C(=O)OC(C)C(=O)NC1CC1 (stereo not drawn)	.	-4	1	.	-4	-18
C/C(=N\Nc1ccc(C(F)(F)F)cc1[N+](=O)[O-])C1CC1	-3	8	1	-5	11	-19
c1csc(-c2nn3cnnc3c3ccccc23)c1	-3	3	1	12*	-12	-6
Cc1cccc(N(CC(N)=O)C2SC(=O)N(c3ccccc3)C2=O)c1 (stereo not drawn)	6.6*	-3	-4	-2	0	-3
Cc1ccc2ccc3ccc(C)nc3c2n1	0	-7	-8	8.6*	-2	-4
O=C(Nc1cc2c(cc1Br)OCCO2)c1cccs1	-2	-2	-2	-1	-2	-18
O=C(O)CC12CSc3[nH]c(=O)sc3C1c1ccccc1OC2=O (stereo not drawn)	6.4*	.	.	1	.	.
Cc1cc(=O)oc2c3c(cc(OCC(=O)N[C@@H](C)C(=O)O)c12)OC(C)(C)CC3	-4	4	-1	8.5*	2	1
CN1CCN(NC(=O)c2ccc(Cl)c([N+](=O)[O-])c2)CC1	-2	6	2	1	-11	-7
Cc1c(Cl)cccc1-c1ccc(CNCc2ccccn2)o1	-2	4	3	7.9*	11	-13
CN(c1ccccc1)S(=O)(=O)c1cccc(NC(=O)c2ccc(Cl)c([N+](=O)[O-])c2)c1	.	-1	-6	.	-4	9
COC(=O)Nc1sccc1C(=O)Nc1sccc1C(=O)OC	-3	-5	-3	-3	-2	4
